From ChEMBL document CHEMBL4350958, “Rational Design of Short Peptide Variants by Using Kunitzin-RE, an Amphibian-Derived Bioactivity Peptide, for Acquired Potent Broad-Spectrum Antimicrobial and Improved Therapeutic Potential of Commensalism Coinfection of Pathogens” (J Med Chem, 2019)

Key:
Staphylococcus aureus [1] = assay: Antibacterial activity against Staphylococcus aureus ATCC 29213 measured after 18 to 24 hrs in presence of FeCl3; assay type: functional
Staphylococcus aureus [2] = assay: Antibacterial activity against Staphylococcus aureus ATCC 29213 measured after 24 hrs; assay type: functional; conditions: ATCC 29213, 24 h
In short: (§1)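 Broth microdilution modified from NCCLS. Mid-log bacteria at (0.5–1) × 10^5 CFU mL−1 in MHB, mixed with peptides serially diluted in 0.2% BSA. Incubated 24 h at 37 °C, read at A492. MIC taken as lowest concentration giving 95% growth inhibition. At least three independent experiments, each with three technical replicates.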

Staphylococcus aureus [3] = assay: Antibacterial activity against Staphylococcus aureus ATCC 25923 measured after 24 hrs; assay type: functional; conditions: ATCC 25923, 24 h; in short: as §1
[4] = Therapeutic index, ratio of MHC10 for hemolytic activity in human RBC to MIC95 against Staphylococcus aureus ATCC 25923; assay type: toxicity; conditions: human red blood cells (erythrocytes), read-out: TI
In short: (§2)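 Therapeutic index = MHC divided by MIC. MHC is the lowest concentration giving >10% lysis of human RBC (1 h, 37 °C, 1-128 µM, A576). MIC is 95% growth inhibition by broth microdilution: bacteria in MHB 24 h at 37 °C; Candida in MOPS-buffered RPMI 1640 at (0.5–1) × 10^3 CFU mL−1, 48 h at 28 °C.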

[5] = Therapeutic index, ratio of MHC10 for hemolytic activity in human RBC to MIC95 against methicillin-resistant Staphylococcus aureus ATCC 43300; assay type: toxicity; conditions: human red blood cells (erythrocytes), read-out: TI; in short: as §2
Escherichia coli [6] = assay: Antibacterial activity against Escherichia coli ATCC 25922 measured after 18 to 24 hrs in presence of FeCl3; assay type: functional
[7] = Therapeutic index, ratio of MHC10 for hemolytic activity in human RBC to MIC95 against Candida parapsilosis cgmcc2.3989; assay type: toxicity; conditions: human red blood cells (erythrocytes), read-out: TI; in short: as §2
[8] = Therapeutic index, ratio of MHC10 for hemolytic activity in human RBC to MIC95 against Candida tropicalis cgmcc2.1975; assay type: toxicity; conditions: human red blood cells (erythrocytes), read-out: TI; in short: as §2
Escherichia coli [9] = assay: Antibacterial activity against Escherichia coli ATCC 25922 measured after 18 to 24 hrs in presence of CaCl2; assay type: functional
Candida albicans [10] = assay: Antifungal activity against Candida albicans cgmcc2.2086 measured after 48 hrs by broth microdilution method; assay type: functional; conditions: cgmcc2.2086, 48 h
In short: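 Modified CLSI M27-A2 microdilution. Yeast colonies were diluted in MOPS-buffered RPMI 1640 to a final (0.5–1) × 10^3 CFU mL−1 and mixed with an equal volume of peptide serially diluted in 0.2% BSA. After 48 h at 28 °C, MIC was read at A492 as the lowest concentration inhibiting 95% of growth. At least three independent experiments, each with three technical replicates.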

Pseudomonas aeruginosa = assay: Antibacterial activity against Pseudomonas aeruginosa ATCC 27853 measured after 24 hrs; assay type: functional; conditions: ATCC 27853, 24 h
In short: (§3)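 Broth microdilution adapted from NCCLS. Mid-log bacteria were diluted in MHB to a final (0.5–1) × 10^5 CFU mL−1. Peptides were serially diluted in 0.2% BSA and mixed with an equal volume of cells. After 24 h at 37 °C, MIC was read at A492 as the lowest concentration inhibiting 95% of growth. At least three independent experiments, each with three technical replicates.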

Candida albicans [11] = assay: Antifungal activity against Candida albicans cgmcc2.2086 measured after 48 hrs in presence of FeCl by broth microdilution method; assay type: functional; conditions: cgmcc2.2086, 48 h
Staphylococcus aureus [12] = assay: Antibacterial activity against Staphylococcus aureus ATCC 29213 measured after 18 to 24 hrs in presence of CaCl2; assay type: functional
[13] = system: Staphylococcus epidermidis; assay: Antibacterial activity against Staphylococcus epidermidis ATCC 12228 measured after 24 hrs; assay type: functional; conditions: ATCC 12228, 24 h; in short: as §3
Escherichia coli [14] = assay: Antibacterial activity against Escherichia coli ATCC 25922 measured after 24 hrs; assay type: functional; conditions: ATCC 25922, 24 h; in short: as §3
[15] = Therapeutic index, ratio of MHC10 for hemolytic activity in human RBC to MIC95 against Staphylococcus aureus ATCC 29213; assay type: toxicity; conditions: human red blood cells (erythrocytes), read-out: TI; in short: as §2
Escherichia coli [16] = assay: Antibacterial activity against Escherichia coli ATCC 25922 measured after 18 to 24 hrs in presence of NaCl; assay type: functional
Salmonella typhimurium = assay: Antibacterial activity against Salmonella typhimurium ATCC 14028 measured after 24 hrs; assay type: functional, Salmonella enterica subsp. enterica serovar Typhimurium; conditions: Salmonella enterica, ATCC 14028, 24 h; in short: as §3
Escherichia coli [17] = assay: Antibacterial activity against Escherichia coli K99 measured after 24 hrs; assay type: functional; conditions: K99, 24 h; in short: as §3
Candida albicans [18] = assay: Antifungal activity against Candida albicans cgmcc2.2086 measured after 48 hrs in presence of MgCl by broth microdilution method; assay type: functional; conditions: cgmcc2.2086, 48 h
Escherichia coli [19] = assay: Antibacterial activity against Escherichia coli 078 measured after 24 hrs; assay type: functional; conditions: Escherichia coli, 078, 24 h; in short: as §3
Candida albicans [20] = assay: Antifungal activity against Candida albicans cgmcc2.2086 measured after 48 hrs in presence of KCl by broth microdilution method; assay type: functional; conditions: cgmcc2.2086, 48 h
Escherichia coli [21] = assay: Antibacterial activity against Escherichia coli UB1005 measured after 24 hrs; assay type: functional; conditions: UB1005, 24 h; in short: as §3
Candida albicans [22] = assay: Antifungal activity against Candida albicans cgmcc2.2086 measured after 48 hrs in presence of NH4Cl by broth microdilution method; assay type: functional; conditions: cgmcc2.2086, 48 h
Escherichia coli [23] = assay: Antibacterial activity against Escherichia coli ATCC 25922 measured after 18 to 24 hrs in presence of MgCl2; assay type: functional
Staphylococcus aureus [24] = assay: Antibacterial activity against Staphylococcus aureus ATCC 29213 measured after 18 to 24 hrs in presence of NaCl; assay type: functional
[25] = Bactericidal activity against Salmonella pullorum ATCC 7913 incubated for 24 hrs followed by replating on agar plate and measured after overnight incubation; assay type: functional, Salmonella enterica subsp. enterica serovar Pullorum; conditions: Salmonella enterica, ATCC 7913, 24 h; read-out: MBC>99.9
In short: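 Mid-log bacteria diluted in MHB to (0.5–1) × 10^5 CFU/mL and mixed 1:1 with peptide serially diluted in 0.2% BSA. After 24 h at 37 °C, 50 μL of each mixture was plated on agar and incubated overnight. MBC taken as the lowest concentration killing >99.9% of cells. At least three independent experiments, each with three technical replicates.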

H-AAKIILNPKFR-NH2
> 128 µM: MIC95 (Staphylococcus aureus [1]) | MIC95 (Staphylococcus aureus [2]) | MIC95 (Staphylococcus aureus [3]) | MIC95 (Escherichia coli [6]) | MIC95 (Escherichia coli [9]) | MIC95 (Candida albicans [10]) | MIC95 (Pseudomonas aeruginosa) | MIC95 (Candida albicans [11]) | MIC95 (Staphylococcus aureus [12]) | MIC95 [13] | MIC95 (Escherichia coli [14]) | MIC95 (Escherichia coli [16]) | MIC95 (Salmonella typhimurium) | MIC95 (Escherichia coli [17]) | MIC95 (Candida albicans [18]) | MIC95 (Escherichia coli [19]) | MIC95 (Candida albicans [20]) | MIC95 (Escherichia coli [21]) | MIC95 (Candida albicans [22]) | MIC95 (Escherichia coli [23]) | MIC95 (Staphylococcus aureus [24])
2: selectivity ratio [4] | selectivity ratio [5] | selectivity ratio [7] | selectivity ratio [8] | selectivity ratio [15]

H-AARIILRDRFR-NH2
2: selectivity ratio [4] | selectivity ratio [5] | selectivity ratio [7] | selectivity ratio [8] | selectivity ratio [15]
> 128 µM: MIC95 (Staphylococcus aureus [1]) | MIC95 (Staphylococcus aureus [2]) | MIC95 (Staphylococcus aureus [3]) | MIC95 (Escherichia coli [6]) | MIC95 (Escherichia coli [9]) | MIC95 (Candida albicans [10]) | MIC95 (Pseudomonas aeruginosa) | MIC95 (Candida albicans [11]) | MIC95 (Staphylococcus aureus [12]) | MIC95 [13] | MIC95 (Escherichia coli [16]) | MIC95 (Salmonella typhimurium) | MIC95 (Escherichia coli [17]) | MIC95 (Candida albicans [18]) | MIC95 (Escherichia coli [19]) | MIC95 (Candida albicans [20]) | MIC95 (Escherichia coli [21]) | MIC95 (Candida albicans [22]) | MIC95 (Escherichia coli [23]) | MIC95 (Staphylococcus aureus [24])
≥ 128 µM: MIC95 (Escherichia coli [14])

H-AARIILRPRFR-NH2
128 µM: MIC95 (Escherichia coli [9]) | MIC95 (Escherichia coli [16])
8 µM: MIC95 (Escherichia coli [19]) | MIC95 (Escherichia coli [21])
2: selectivity ratio [4] | selectivity ratio [5] | selectivity ratio [7] | selectivity ratio [8] | selectivity ratio [15]
> 128 µM: MIC95 (Staphylococcus aureus [1]) | MIC95 (Staphylococcus aureus [2]) | MIC95 (Staphylococcus aureus [3]) | MIC95 (Candida albicans [10]) | MIC95 (Pseudomonas aeruginosa) | MIC95 (Candida albicans [11]) | MIC95 (Staphylococcus aureus [12]) | MIC95 [13] | MIC95 (Candida albicans [18]) | MIC95 (Candida albicans [20]) | MIC95 (Candida albicans [22]) | MIC95 (Staphylococcus aureus [24])
16 µM: MIC95 (Escherichia coli [6]) | MIC95 (Escherichia coli [14]) | MIC95 (Salmonella typhimurium) | MIC95 (Escherichia coli [17])
64 µM: MBC [25] | MIC95 (Escherichia coli [23])
